Data set [1] can be described thus: Drug uptake in Candida albicans cell membrane by confocal microscopic analysis. Type of data set: ADME, cell-based. A digest of the protocol: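 For confocal imaging, C. albicans cells were co-incubated with the fluorescein-labelled galactoside, with untreated cells and FITC-treated cells as controls. Excitation was at 488 nm and emission was collected at 500–600 nm.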

Data set [2] has as its system Candida albicans. The experiment in a line: Antimicrobial activity against Candida albicans assessed as inhibition of fungal adherence to BEC by measuring change in adhesion at 10 mg/ml treated with fungus for 90 mins followed by compound washout and cell line addition by crystal violet staining based microscopic analysis relative to control. Type of data set: functional. Further details: scale not given: the % may be the effect or the level left. A digest of the protocol:
(§1)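 Stationary-phase C. albicans, grown overnight in YEPD at 30°C and 200 rpm, was washed and suspended in PBS at 1 x 10^8/mL. Yeast was preincubated 90 min with compound, washed twice, and mixed 50:1 with donor buccal cells (5 x 10^5/ml) at 30°C, 200 rpm, for 90 min. Samples were filtered through 30 µm pores, stained with crystal violet, and yeast counted on 200 BECs; n=3, mean ± SEM.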

Data set [3] has as its system Candida albicans. The data set is described as follows: Growth inhibition of Candida albicans at 0.02 to 10 mg/ml. Type of data set: organism-based.
Data set [4] concerns Candida albicans. The experiment in a line: Antimicrobial activity against Candida albicans assessed as inhibition of fungal adherence to BEC at 0.1 mg/ml treated with fungus for 90 mins followed by compound washout and cell line addition by crystal violet staining based microscopic analysis. Type of data set: functional, organism-based. In short, it runs like this: as §1
Data set [5] relates to Candida albicans. The data set is described as follows: Antimicrobial activity against Candida albicans assessed as inhibition of fungal adherence to BEC at 0.1 mg/ml incubated with fungal/BEC mixture for 90 mins by crystal violet staining based microscopic analysis relative to PBS treated control. Type of data set: functional. The settings on record: 1.5 h.
Data set [6] relates to Candida albicans. The data set is described as follows: Antimicrobial activity against Candida albicans assessed as inhibition of fungal adherence to BEC by measuring adhesion at 0.1 mg/ml after 90 mins by crystal violet staining based microscopic analysis relative to control. Type of data set: functional. The settings on record: 1.5 h. In short, it runs like this:
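Competition format: yeast (1 x 10^8/mL PBS) and exfoliated human buccal cells (50:1 ratio) were co-incubated with compound for 90 min at 30°C, 200 rpm. BECs were trapped on a 30 µm polycarbonate membrane, washed twice with PBS, heat-fixed and crystal violet-stained. Adherent yeast were counted microscopically on 200 random BECs; three independent occasions, mean ± SEM.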

Data set [7] relates to Candida albicans. The data set is described as follows: Antimicrobial activity against Candida albicans assessed as inhibition of fungal adherence to BEC at 0.1 mg/ml incubated with fungal/BEC mixture for 90 mins by crystal violet staining based microscopic analysis relative to untreated control. Type of data set: functional. The settings on record: 1.5 h.

The source made the active and inactive calls. The calls are words filed in the database; no cut-off is given here.

Turning to `O=C(NCc1cn([C@@H]2O[C@H](CO)[C@H](O)[C@H](O)[C@H]2O)nn1)c1cc(NC(=S)Nc2ccc3c(c2)C(=O)OC32c3ccc(O)cc3Oc3cc(O)ccc32)cc(C(=O)NCc2cn([C@@H]3O[C@H](CO)[C@H](O)[C@H](O)[C@H]3O)nn2)c1`, the Drug uptake result in data set [1] is on record as “Active”.

As for `CCC(=O)Nc1cccc(C(=O)NCc2cn([C@H]3O[C@@H](C)[C@@H](O)[C@@H](O)[C@@H]3O)nn2)c1`, the Activity in the data set with Candida albicans [2] is on record as -2%. Consider `CCC(=O)Nc1cc(C(=O)NCc2cn([C@H]3O[C@H](CO)[C@@H](O)[C@H](O)[C@H]3NC(C)=O)nn2)cc(C(=O)NCc2cn([C@H]3O[C@H](CO)[C@@H](O)[C@H](O)[C@H]3NC(C)=O)nn2)c1`, for which the Activity with Candida albicans [2] is recorded as -45%.

In the case of `O=C(NCc1cn(CCO[C@@H]2O[C@H](CO)[C@H](O)[C@H](O)[C@H]2O)nn1)c1cc(C(=O)NCc2cn(CCO[C@@H]3O[C@H](CO)[C@H](O)[C@H](O)[C@H]3O)nn2)cc(C(=O)NCc2cn(CCO[C@@H]3O[C@H](CO)[C@H](O)[C@H](O)[C@H]3O)nn2)c1`, the Activity with Candida albicans [2] is given as -42%. Further, the “growth inhibition (GI)” value with Candida albicans [3] is listed as “Non-Toxic”. In the case of `CCC(=O)Nc1cccc(C(=O)NCc2cn(CCO[C@@H]3O[C@H](CO)[C@H](O)[C@H](O)[C@H]3O)nn2)c1`, in the data set on Candida albicans [2], the Activity is recorded as -7.5%.

In the case of `CCC(=O)Nc1cc(C(=O)NCc2cn([C@@H]3O[C@H](CO)[C@H](O)[C@H](O)[C@H]3O)nn2)cc(C(=O)NCc2cn([C@@H]3O[C@H](CO)[C@H](O)[C@H](O)[C@H]3O)nn2)c1`, the inhibition entry with Candida albicans [4] was “Active”. For the same compound, the inhibition at 100 µg/mL in the data set with Candida albicans [5] was 31%; in the data set with Candida albicans [6], 65%; in the data set with Candida albicans [7] it was 56%. The Activity with Candida albicans [2] is on record as -80%. Further, the “growth inhibition (GI)” value in the data set on Candida albicans [3] was “Non-Toxic”. With `CCC(=O)Nc1cc(C(=O)NCc2cn(CCO[C@@H]3O[C@H](CO)[C@H](O)[C@H](O)[C@H]3O)nn2)cc(C(=O)NCc2cn(CCO[C@@H]3O[C@H](CO)[C@H](O)[C@H](O)[C@H]3O)nn2)c1`, the Activity in the data set on Candida albicans [2] is reported as -35%. Also, the “growth inhibition (GI)” value with Candida albicans [3] is reported as “Non-Toxic”.

Regarding `CC[C@H](C)C[C@H](C)CCCCCCCCC(=O)N[C@H]1C[C@@H](O)[C@@H](NCCN)NC(=O)[C@@H]2[C@@H](O)CCN2C(=O)[C@H]([C@H](O)CCN)NC(=O)[C@H]([C@H](O)[C@@H](O)c2ccc(O)cc2)NC(=O)[C@@H]2C[C@@H](O)CN2C(=O)[C@H]([C@@H](C)O)NC1=O` [CASPOFUNGIN], the “growth inhibition (GI)” value with Candida albicans [3] is “Non-Toxic”.

For the compound `O=C(NCc1cn([C@@H]2O[C@H](CO)[C@H](O)[C@H](O)[C@H]2O)nn1)c1cc(C(=O)NCc2cn([C@@H]3O[C@H](CO)[C@H](O)[C@H](O)[C@H]3O)nn2)cc(C(=O)NCc2cn([C@@H]3O[C@H](CO)[C@H](O)[C@H](O)[C@H]3O)nn2)c1`, the Activity with Candida albicans [2] is -45%. For the same compound, the “growth inhibition (GI)” value with Candida albicans [3] is “Non-Toxic”. For the compound `CCC(=O)Nc1cc(C(=O)NCc2cn([C@@H]3O[C@H](CO)[C@H](O[C@@H]4O[C@H](CO)[C@H](O)[C@H](O)[C@H]4O)[C@H](O)[C@H]3O)nn2)cc(C(=O)NCc2cn([C@@H]3O[C@H](CO)[C@H](O[C@@H]4O[C@H](CO)[C@H](O)[C@H](O)[C@H]4O)[C@H](O)[C@H]3O)nn2)c1`, the Activity with Candida albicans [2] came out at 6.5%. As to `C[C@@H]1O[C@H](n2cc(CNC(=O)c3cc(C(=O)NCc4cn([C@H]5O[C@@H](C)[C@@H](O)[C@@H](O)[C@@H]5O)nn4)cc(C(=O)NCc4cn([C@H]5O[C@@H](C)[C@@H](O)[C@@H](O)[C@@H]5O)nn4)c3)nn2)[C@@H](O)[C@H](O)[C@@H]1O`, the Activity in the data set with Candida albicans [2] is -30%. Moreover, the “growth inhibition (GI)” value in the data set on Candida albicans [3] is “Non-Toxic”. Consider `CCC(=O)Nc1cc(C(=O)N[C@@H]2O[C@H](CO)[C@H](O)[C@H](O)[C@H]2O)cc(C(=O)N[C@@H]2O[C@H](CO)[C@H](O)[C@H](O)[C@H]2O)c1`, for which the Activity in the data set on Candida albicans [2] is listed as -26%. On the same count and under the same terms, next, `CCC(=O)Nc1cc(C(=O)NCc2cn([C@H]3O[C@H](CO)[C@@H](O)[C@H](O)[C@@H]3O)nn2)cc(C(=O)NCc2cn([C@H]3O[C@H](CO)[C@@H](O)[C@H](O)[C@@H]3O)nn2)c1`: 3%; `CCC(=O)Nc1cc(C(=O)NCc2cn([C@@H]3O[C@H](CO)[C@H](O)[C@H](O)[C@H]3O)nn2)cc(C(=O)NCc2cn([C@@H]3O[C@H](CO)[C@@H](O)[C@H](O)[C@@H]3O)nn2)c1`: -24%.

Consider `CCC(=O)Nc1cccc(C(=O)NCc2cn([C@@H]3O[C@H](CO)[C@H](O)[C@H](O)[C@H]3O)nn2)c1`, for which the Activity with Candida albicans [2] is reported as -14.5%. Regarding `CCC(=O)Nc1cc(C(=O)NCc2cn([C@H]3O[C@@H](C)[C@@H](O)[C@@H](O)[C@@H]3O)nn2)cc(C(=O)NCc2cn([C@H]3O[C@@H](C)[C@@H](O)[C@@H](O)[C@@H]3O)nn2)c1`, the Activity in the data set with Candida albicans [2] is listed as -8%. In addition, the “growth inhibition (GI)” value in the data set on Candida albicans [3] is “Non-Toxic”.

(Values after ChEMBL document CHEMBL4382206, “Inhibition of adherence of the yeast Candida albicans to buccal epithelial cells by synthetic aromatic glycoconjugates” (Eur J Med Chem, 2018).)
